H9c2 protect = cardioprotection against H2O2-induced cell death, primary screen, uHTS, H9c2 cells, ATPLite luminescence | protection from H2O2 cell death, % at 20 µM | actives 0.63% (n = 360,000) | H9c2 cardiomyocytes, H2O2 injury protection, 2 h;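 active = compounds giving at least 50% protection of heart cells from peroxide-induced death in the single-dose screen, raw or plate-pattern-corrected value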;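 note: 0% = DMSO wells with peroxide and 100% = DMSO wells without peroxide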
Fh CTSL1 inh = Fasciola hepatica cathepsin L1 inhibitors, primary screen, counter-screen for PFM18AAP inhibitor project, biochemical, QFRET, fluorogenic peptide substrate; recombinant F. hepatica cathepsin L1, Z-Leu-Arg-MCA fluorescence; inhibition, % at 5.96 µM; actives 0.49% (n = 300,000); AID 1906, 2009;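 active = inhibition above the mean of all tested compounds plus 3 SD, set per screening campaign, cut at about 17% in these data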;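 note: 0% = plate median of test compound wells and 100% = 1 µM Z-Phe-Ala-diazomethylketone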
T cruzi repl = inhibitors of intracellular T. cruzi growth, primary screen, luminescence, NIH3T3 host cells; T. cruzi beta-gal in NIH3T3, 90 h; inhibition, % (concentration not given with the values); actives 1.4% (n = 300,000); AID 1885, 2009;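 active = mean inhibition across valid replicates above about 55%, limit read from the data; inconclusive = mean below that limit but half or more replicates reach it; inactive = mean below it, under half of replicates reach it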;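 note: signal also drops with host cell toxicity which is not excluded here; 0% = plate median of DMSO wells and 100% = zero luminescence signal; higher percent means less beta-gal luminescence so fewer parasites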
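System: mouse NIH/3T3 fibroblasts infected with β-gal-expressing T. cruzi Tulahuen C4 / Input: NIH/3T3 cells, 5,000 per well / Buffer or medium: Low-serum DMEM with 2% FBS / Probe or stimulus: 5000 reporter trypomastigotes per well / Schedule: ≥90 h infection period, 3 h prior cell attachment / Measured by: GalScreen luminescence, 60 min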
PP5 inh = PP5 phosphatase inhibitors, primary screen, biochemical, fluorescence; inhibition, % at 6.7 µM; purified PP5c, OMFP substrate fluorescence; Serine/threonine-protein phosphatase 5 (Homo sapiens), P53041; actives 0.18% (n = 320,000); AID 1987, 2009;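 active = inhibition above the campaign's mean inhibition across all tested compounds plus 3 SD, cut at about 9.5% in these data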;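 note: 0% = DMSO only and 100% = 100 µM cantharidin control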
p-CIP stab down = p/CIP-EGFP fusion destabilizers, primary screen, fluorescence, F442A cells; AID 1984, 2009; actives 0.01% (n = 290,000); decrease of EGFP signal, % at 10 µM; 16 h;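 active = EGFP signal decrease of at least 30% at 10 µM or well 3 SD below plate mean, unless failing retest; inactive = the rest, including hits failing retest or dose response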
GASC-1 inh = inhibitors of GASC-1 histone demethylase, primary screen, biochemical, fluorescence, DELFIA europium; AID 2099, 2009; Lysine-specific demethylase 4C (Homo sapiens), Q9H3R0; inhibition, % at 2.35 µM; GST-JMJD2C(1-420) H3K9me3 demethylation; actives 0.069% (n = 330,000);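 active = more than half of a compound's replicate wells show inhibition beyond 50%, single wells judged on their own value; inconclusive = some, but no more than half, of replicates pass 50% inhibition; inactive = no replicate passes 50% inhibition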;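 note: signal counts dimethyl H3K9 product captured on neutravidin plate; 0% = median of DMSO wells and 100% = 0.3 times that DMSO median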
Numbers without * were called inactive; ? = inconclusive; . = no result given. The list is not random: actives were taken first. Their share in the collection is about 2.4%.

SMILES	H9c2 protect	Fh CTSL1 inh	T cruzi repl	PP5 inh	p-CIP stab down	GASC-1 inh
Cc1ccc(-n2cc(CN3CCC(CO)(Cc4ccccc4)CC3)cn2)cc1	.	-3	37	2	-7	-1
CC(C)(CNc1ccc([N+](=O)[O-])cc1C#N)N1CCOCC1	7	5	5	-2	-4	24
Cc1cccc(NS(=O)(=O)c2cccc3nsnc23)c1	7	-4	-11	2	-9	56*
O=C(Oc1ccc(N(Cc2cccs2)C2=NS(=O)(=O)c3ccccc32)cc1)c1ccccc1Cl	75*	0	31	-2	-7	-17
O=[N+]([O-])c1ccc(O)c(/C=N/Nc2nn[nH]n2)c1	-5	4	2	1	2	-4
CCNC(=O)C1(C)CCN(C(=O)c2cccc(C(F)(F)F)c2)C1 (configuration not stated)	3	.	.	.	.	.
COc1ccc(CN(C)CC(O)COc2ccc(-c3ccccc3)cc2)cc1OC (configuration not stated)	-2	1	58*	4	-14	-28
NC(=S)N/N=C\c1c2ccccc2cc2ccccc12	-1	84*	.	2	-4	-3
CCC(C)C(NC(=O)c1ccccc1NC(=O)c1ccc(OC)cc1)C(=O)NCc1ccco1 (configuration not stated)	8	45*	12	3	-4	-3
S=C(NCc1ccccc1)N1CCn2cccc2C1c1cccnc1 (configuration not stated)	2	.	59*	.	-9	-26
CC(=O)n1cc(/C=N/NC(=O)c2sc(C)nc2C)c2ccccc21	56*	6	14	1	-9	6
O=C(O)c1ccc(-n2nnc3ccccc32)c([N+](=O)[O-])c1	8	-2	-6	1	2	-3
O=C(NCc1ccco1)/C(=C/C=C/c1ccccc1)NC(=O)c1ccco1	-1	27*	-11	-3	1	4
COc1cc2ccccc2cc1C(=O)Nc1ccc(C)cc1	-18	-3	-4	3	2	8
CCN(CC(=O)NC1CCS(=O)(=O)C1)S(=O)(=O)c1ccc(Cl)c(C(F)(F)F)c1 (configuration not stated)	0	.	.	.	.	.
CCOC(=O)C1=C(c2ccccc2)Nc2ncnn2C1c1ccc(OC)c(OC)c1OC (configuration not stated)	7	-1	56*	1	-7	-4
O=C(NCC1CCCC(CNC(=O)Nc2ccc(Cl)cn2)C1)Nc1ccc(Cl)cn1 (configuration not stated)	-6	-2	60*	6	5	-1
CCCCn1c(-c2cccc3ccccc23)nc2cc3[nH]c(=O)c(C(C)C)nc3cc21	-3	3	63*	4	-4	5
CCOC(=O)C(N=Nc1nn[nH]n1)C(C)=O (configuration not stated)	5	.	.	.	.	.
O=C(CCc1nc2ccccc2c(=O)[nH]1)Nc1ccc(Cl)c(Cl)c1	60*	0	3	1	-11	11
O=C(NN=c1c(=O)c2ccccc2c1=O)c1ccccc1	-4	61*	-41	2	2	7
CN(C)CCCN(C(=O)c1sc2ccccc2c1Cl)c1nc2c(F)cccc2s1	30	4	39	0	1	4
CCN1CCN(c2ccc(S(=O)(=O)N3CCCCC3)cc2NC(=O)COc2cc(C)ccc2Cl)CC1	2	7	52	0	.	-13
CCOC(=O)c1cc2c(s1)-c1c(C)cccc1OC2	-26	18*	-11	-4	2	-2
CCc1ccc(-c2cn3c(n2)SCC3)cc1	-12	2	-1	2	-3	5
SMILES	H9c2 protect	Fh CTSL1 inh	T cruzi repl	PP5 inh	p-CIP stab down	GASC-1 inh
Cc1cc(C)nc(NC(N)=NCCc2ccccc2)n1	-10	.	.	.	.	.
COc1cc(CN2CCC(C(=O)N3CCN(c4ccccc4F)CC3)CC2)cc(OC)c1O	-1	1	1	4	-9	19
COc1cc([N+](=O)[O-])ccc1NC(=O)CN1C(=O)NC2(CCCCC2C)C1=O (configuration not stated)	5	.	.	.	.	.
CCCCc1cc(=O)oc2cc(OCC(=O)Nc3cccnc3)c(Cl)cc12	-18	1	-7	-1	-19	-6
Cc1nn(Cc2ccc(C(=O)NN)o2)c(C)c1Cl	-1	-3	9	-3	-10	-12
COc1ccc2ccccc2c1/C=N/NC(=O)c1cccc(Br)c1	-1	1	-5	3	-3	4
Cc1nc(NC(=O)c2ccccc2)sc1-c1csc(NCCc2ccccc2)n1	16	2	69*	-2	-7	2
C=CC[n+]1c(-c2ccc(C)cc2)csc1Nc1c(C)n(C)n(-c2ccccc2)c1=O	-11	0	65*	-1	-1	-11
Cc1cc(C)c2sc(N(CCN(C)C)C(=O)c3cc(Cl)sc3Cl)nc2c1	0	17*	51	0	-11	-2
C=CCOc1ccccc1CNc1ccc2c(c1)OCCO2	-20	1	73*	-2	10	5
CC1CCCN(CCCNC(=O)c2nn(C)c3c2CS(=O)(=O)c2ccccc2-3)C1 (configuration not stated)	11	3	3	0	-9	10
COc1ccccc1C(=O)Nc1nc(-c2ccc3c(c2)OCCO3)cs1	64*	-1	0	3	8	7
O=C(NNC(=O)C1CCN(S(=O)(=O)c2ccccc2)CC1)c1ccccc1O	31	-2	-3	0	0	94*
COc1ccc(-c2cc(-c3nnc(COC(=O)C4CC4)o3)c3ccccc3n2)cc1OC	80*	-13	3	1	-7	-1
CC(=O)c1ccc(N2CCN(S(=O)(=O)c3ccc(-c4cnc(C5CC5)o4)cc3)CC2)cc1	-21	1	-30	2	-10	20

High-throughput results: PubChem BioAssay, several laboratories
